Experimental data: ChEMBL document CHEMBL4406880, “Design, synthesis, and bioactivity of dihydropyrimidine derivatives as kinesin spindle protein inhibitors” (Bioorg Med Chem, 2019)

Columns and labels:
Type in all cases: functional
OVCAR-5 = assay: Growth inhibition of human OVCAR5 cells incubated for 48 hrs by sulforhodamine B assay; settings: OVCAR-5, 48 h
Method in brief: (§1)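 NCI-60 five-dose SRB assay. Cells were exposed for 48 h to tenfold dilutions of 0.01, 0.1, 1, 10 and 100 µM, in RPMI 1640 with 5% FBS. Plates fixed with TCA at the time of drug addition served as the time-zero reference. GI50 is the concentration giving a 50% reduction in net growth. TGI is total growth inhibition. LC50 is a net 50% loss of the initial cells.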

SNB-75 [1] = assay: Growth inhibition of human SNB75 cells assessed as cell viability at 1 uM incubated for 48 hrs by sulforhodamine B assay; settings: SNB-75, 48 h, read-out: Activity
SNB-75 [2] = assay: Induction of apoptosis in human SNB75 cells assessed as early apoptotic cells at 2 uM incubated for 24 hrs by annexin V FITC and propidium iodide based flow cytometry (reference value: 0.82 %)
SK-MEL-28 = assay: Growth inhibition of human SK-MEL-28 cells incubated for 48 hrs by sulforhodamine B assay; settings: SK-MEL-28, 48 h; method in brief: as §1
HCC 2998 = assay: Growth inhibition of human HCC2998 cells assessed as cell viability at 0.1 uM incubated for 48 hrs by sulforhodamine B assay; settings: HCC 2998, 48 h, read-out: Activity
RXF 393 = assay: Growth inhibition of human RXF393 cells assessed as cell viability at 0.1 uM incubated for 48 hrs by sulforhodamine B assay; settings: RXF 393, 48 h, read-out: Activity
HCT-116 = assay: Growth inhibition of human HCT116 cells assessed as cell viability at 0.001 uM incubated for 48 hrs by sulforhodamine B assay relative to control; settings: HCT-116, 48 h, read-out: Activity
CAKI-1 [3] = assay: Growth inhibition of human Caki1 cells assessed as cell viability at 0.1 uM incubated for 48 hrs by sulforhodamine B assay; settings: CAKI-1, 48 h, read-out: Activity
MDA-MB-231 = assay: Growth inhibition of human MDA-MB-231 cells assessed as cell viability at 0.1 uM incubated for 48 hrs by sulforhodamine B assay; settings: MDA-MB-231, 48 h, read-out: Activity
SNB-75 [4] = assay: Cell cycle arrest in human SNB75 cells assessed as accumulation in G2/M phase at 2 uM incubated for 24 hrs by propidium iodide based flow cytometry (reference value: 10.46 %)
Method in brief: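 SNB-75 cells were exposed to 2 µM for 24 h at 37 °C, 5% CO2, then washed with PBS and fixed in 70% ethanol on ice for 15 min. They were stained 1 h at room temperature with 50 µg/mL propidium iodide, 0.1 mg/mL RNase A and 0.05% Triton X-100. DNA content was read by flow cytometry to give the % of cells in pre-G1, G0/G1, S and G2/M.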

SF-539 = assay: Growth inhibition of human SF539 cells incubated for 48 hrs by sulforhodamine B assay; settings: SF-539, 48 h; method in brief: as §1
BT-549 = assay: Growth inhibition of human BT549 cells assessed as cell viability at 0.001 uM incubated for 48 hrs by sulforhodamine B assay relative to control; settings: BT-549, 48 h, read-out: Activity
SK-MEL-2 = assay: Growth inhibition of human SK-MEL-2 cells assessed as cell viability at 100 uM incubated for 48 hrs by sulforhodamine B assay; settings: SK-MEL-2, 48 h, read-out: Activity
HOP-62 = assay: Growth inhibition of human HOP62 cells assessed as cell viability at 1 uM incubated for 48 hrs by sulforhodamine B assay; settings: HOP-62, 48 h, read-out: Activity
SW-620 = assay: Growth inhibition of human SW620 cells assessed as cell viability at 1 uM incubated for 48 hrs by sulforhodamine B assay; settings: SW-620, 48 h, read-out: Activity
SK-MEL-5 = assay: Growth inhibition of human SK-MEL-5 cells assessed as cell viability at 0.1 uM incubated for 48 hrs by sulforhodamine B assay; settings: SK-MEL-5, 48 h, read-out: Activity
UACC-62 = assay: Growth inhibition of human UACC62 cells assessed as cell viability at 100 uM incubated for 48 hrs by sulforhodamine B assay; settings: UACC-62, 48 h, read-out: Activity
SK-OV-3 = assay: Growth inhibition of human SKOV3 cells assessed as cell viability at 1 uM incubated for 48 hrs by sulforhodamine B assay; settings: SK-OV-3, 48 h, read-out: Activity
CAKI-1 [5] = assay: Growth inhibition of human Caki1 cells incubated for 48 hrs by sulforhodamine B assay; settings: CAKI-1, 48 h
Method in brief: (§2)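 NCI-60 five-dose mode: five tenfold dilutions (0.01, 0.1, 1, 10, 100 µM) are applied for 48 h to cells in RPMI 1640 with 5% FBS at 37 °C. Endpoint is TCA fixation with sulforhodamine B read at 515 nm. % growth comes from the 0 h and control absorbances. GI50 is the concentration giving a 50% reduction in net cell growth.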

NCI-H322M = assay: Growth inhibition of human NCI-H322M cells assessed as cell viability at 0.1 uM incubated for 48 hrs by sulforhodamine B assay; settings: read-out: Activity
MDA-MB-435 = assay: Growth inhibition of human MDA-MB-435 cells assessed as cell viability at 100 uM incubated for 48 hrs by sulforhodamine B assay; settings: MDA-MB-435, 48 h, read-out: Activity
UO-31 = assay: Growth inhibition of human UO31 cells assessed as cell viability at 1 uM incubated for 48 hrs by sulforhodamine B assay; settings: UO-31, 48 h, read-out: Activity
T47D = assay: Growth inhibition of human T47D cells assessed as cell viability at 0.001 uM incubated for 48 hrs by sulforhodamine B assay relative to control; settings: read-out: Activity
786-0 = assay: Growth inhibition of human 786-0 cells assessed as cell viability at 100 uM incubated for 48 hrs by sulforhodamine B assay; settings: 786-0, 48 h, read-out: Activity; method in brief: as §2
LOX IMVI = assay: Growth inhibition of human LOXIMVI cells assessed as cell viability at 1 uM incubated for 48 hrs by sulforhodamine B assay; settings: read-out: Activity
ACHN = assay: Growth inhibition of human ACHN cells assessed as cell viability at 100 uM incubated for 48 hrs by sulforhodamine B assay; settings: read-out: Activity; method in brief: as §2
[6] = read-out: LC50 (the source's name)
[7] = read-out: pLC50 (the source's name) (converted)

Molecule `CC1=C(C(=O)OCc2ccccc2)C(c2ccc3c(c2)OCO3)n2c(nc3ccccc32)N1` (racemic) has a GI50 (OVCAR-5; read-out: GI50) of over 100 µM, a CC50 (OVCAR-5; [6]) of over 100 µM and a TGI (OVCAR-5; read-out: TGI) of over 100 µM. The GI50 (OVCAR-5; read-out: pGI50 (converted)) was over 100 µM, the CC50 (OVCAR-5; [7]) was over 100 µM and the TGI (OVCAR-5; read-out: pTGI) was over 100 µM. For the same molecule, the viability at 1 µM (SNB-75 [1]) was -8%, the Activity (SNB-75 [2]) was 7.65% and the GI50 (SK-MEL-28; read-out: GI50) was over 100 µM. The LC50 (SK-MEL-28; read-out: LC50) was over 100 µM, the TGI (SK-MEL-28; read-out: TGI) was over 100 µM and the GI50 (SK-MEL-28; read-out: pGI50 (converted)) was over 100 µM. It also gave an LC50 (SK-MEL-28; read-out: pLC50 (converted)) of over 100 µM, a TGI (SK-MEL-28; read-out: pTGI) of over 100 µM and a viability at 0.1 µM (HCC 2998) of 96%. The viability at 0.1 µM (RXF 393) was 90%, the viability at 0.001 µM (HCT-116) was 96% and the viability at 0.1 µM (CAKI-1 [3]) was 74%. It also gave a viability at 0.1 µM (MDA-MB-231) of 98%, an Activity (SNB-75 [4]) of 37.59% and a GI50 (SF-539; read-out: GI50) of 340 nM. The LC50 (SF-539; read-out: LC50) was over 100 µM, the TGI (SF-539; read-out: TGI) was over 100 µM and the GI50 (SF-539; read-out: pGI50 (converted)) was 339 nM. The LC50 (SF-539; read-out: pLC50 (converted)) was over 100 µM, the TGI (SF-539; read-out: pTGI) was over 100 µM and the viability at 0.001 µM (BT-549) was 95%. For the same molecule, the viability at 100 µM (SK-MEL-2) was 37%, the viability at 1 µM (HOP-62) was 44% and the viability at 1 µM (SW-620) was 23%. The viability at 0.1 µM (SK-MEL-5) was 98%, the viability at 100 µM (UACC-62) was 30% and the viability at 1 µM (SK-OV-3) was 27%. For the same molecule, the GI50 (CAKI-1 [5]; read-out: GI50) was 280 nM, the CC50 (CAKI-1 [5]; [6]) was over 100 µM and the TGI (CAKI-1 [5]; read-out: TGI) was over 100 µM. It also gave a GI50 (CAKI-1 [5]; read-out: pGI50 (converted)) of 282 nM, a CC50 (CAKI-1 [5]; [7]) of over 100 µM and a TGI (CAKI-1 [5]; read-out: pTGI) of over 100 µM. For the same molecule, the viability at 0.1 µM (NCI-H322M) was 99%, the viability at 100 µM (MDA-MB-435) was -7% and the viability at 1 µM (UO-31) was 38%. It also gave a viability at 0.001 µM (T47D) of 82%, a viability at 100 µM (786-0) of 22% and a viability at 1 µM (LOX IMVI) of 35%. The viability at 100 µM (ACHN) was 35%.
